Source: ChEMBL document CHEMBL3120102, “Structure-based design, synthesis and biological evaluation of novel anthra[1,2-d]imidazole-6,11-dione homologues as potential antitumor agents” (2013)

Legend:
Type in all cases: functional
NCI-H460 = assay: Cytotoxicity against human NCI-H460 cells assessed as growth inhibition after 48 hrs by SRB assay
How it was run: (§1)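 NCI 60-cell-line screen, five-dose stage: each cell line exposed for 48 h to five concentrations spanning five log steps; cellular protein measured by sulforhodamine B colorimetry. A time-zero cell control and plates without drug are used to derive GI50, TGI and LC50 from log-concentration dose-response curves.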

SW-620 = assay: Cytotoxicity against human SW620 cells assessed as growth inhibition after 48 hrs by SRB assay
How it was run: (§2)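 NCI 60-cell-line screen, two stages. Five-dose testing at […]. Cellular protein measured by sulforhodamine B colorimetry after 48 h drug exposure. A time-zero control and drug-free plates are used to derive GI50, TGI and LC50 from dose-response curves plotted as log10 concentration per cell line.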

SK-MEL-28 = assay: Cytotoxicity against human SK-MEL-28 cells assessed as growth inhibition after 48 hrs by SRB assay; how it was run: as §1
TK-10 = assay: Cytotoxicity against human TK10 cells assessed as growth inhibition after 48 hrs by SRB assay; how it was run: as §2
[1] = (§3) Cytotoxicity against human Hs578T cells assessed as growth inhibition after 48 hrs by SRB assay; settings: Hs-578T
How it was run: (§4)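 NCI 60-cell-line five-dose screen at […]. Drug exposure was 48 h, followed by sulforhodamine B protein staining. GI50, TGI and LC50 were calculated against a time-zero control and untreated plates, with dose–response curves plotted from log10 concentration.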

Hs-578T = assay: as §3; how it was run: as §4
MCF7 = assay: Cytotoxicity against human MCF7 cells assessed as growth inhibition after 48 hrs by SRB assay; how it was run: as §1
COLO 205 = assay: Cytotoxicity against human COLO205 cells assessed as growth inhibition after 48 hrs by SRB assay; how it was run: as §4
KM12 = assay: Cytotoxicity against human KM12 cells assessed as growth inhibition after 48 hrs by SRB assay; how it was run: as §4
RPMI-8226 = assay: Cytotoxicity against human RPMI8226 cells assessed as growth inhibition after 48 hrs by SRB assay; how it was run: as §1
M14 = assay: Cytotoxicity against human M14 cells assessed as growth inhibition after 48 hrs by SRB assay; how it was run: as §4
HOP-62 = assay: Cytotoxicity against human HOP62 cells assessed as growth inhibition after 48 hrs by SRB assay; how it was run: as §4
NCI/ADR-RES = assay: (§5) Cytotoxicity against human NCI-ADR-RES cells assessed as growth inhibition after 48 hrs by SRB assay; how it was run: as §1
[2] = as §5; how it was run: as §1
ACHN = assay: Cytotoxicity against human ACHN cells assessed as growth inhibition after 48 hrs by SRB assay; how it was run: as §4
LOX IMVI = assay: Cytotoxicity against human LOXIMVI cells assessed as growth inhibition after 48 hrs by SRB assay; how it was run: as §4
[3] = (§6) Cytotoxicity against human OVCAR4 cells assessed as growth inhibition after 48 hrs by SRB assay; settings: OVCAR-4, 48 h; how it was run: as §1
OVCAR-4 = assay: as §6; how it was run: as §1
CAKI-1 = assay: Cytotoxicity against human CAKI-1 cells assessed as cell growth at 10 uM after 48 hrs by SRB assay; settings: CAKI-1, 48 h, read-out: Activity
SN12C = assay: Cytotoxicity against human SN12C cells assessed as growth inhibition after 48 hrs by SRB assay; how it was run: as §2
HT-29 = assay: Cytotoxicity against human HT-29 cells assessed as growth inhibition after 48 hrs by SRB assay; how it was run: as §4
CCRF-CEM = assay: Cytotoxicity against human CCRF-CEM cells assessed as growth inhibition after 48 hrs by SRB assay; how it was run: as §4
SR = assay: Cytotoxicity against human SR cells assessed as growth inhibition after 48 hrs by SRB assay; how it was run: as §2
SK-MEL-5 = assay: Cytotoxicity against human SK-MEL-5 cells assessed as growth inhibition after 48 hrs by SRB assay; how it was run: as §1
OVCAR-3 = assay: Cytotoxicity against human OVCAR3 cells assessed as cell growth at 10 uM after 48 hrs by SRB assay; settings: OVCAR-3, 48 h, read-out: Activity
How it was run: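 First stage of the NCI 60 human tumour cell line screen: a single dose is tested against every line. Cell growth is read as cellular protein by sulforhodamine B colorimetry after 48 h of drug exposure, with reference to a time-zero control and to untreated plates.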

NCI-H226 = assay: Cytotoxicity against human NCI-H226 cells assessed as growth inhibition after 48 hrs by SRB assay; how it was run: as §1
MDA-MB-231 = assay: Cytotoxicity against human MDA-MB-231 cells assessed as growth inhibition after 48 hrs by SRB assay; how it was run: as §1
U-251 = assay: Cytotoxicity against human U251 cells assessed as growth inhibition after 48 hrs by SRB assay; how it was run: as §2
IGROV-1 = assay: Cytotoxicity against human IGROV1 cells assessed as growth inhibition after 48 hrs by SRB assay; how it was run: as §4
[4] = read-out: LC50 (the source's name)

CCSc1nc2ccc3c(c2[nH]1)C(=O)c1ccccc1C3=O
growth inhibition (GI) (NCI-H460): Dose-dependent effect
GI50 (NCI-H460; NCI-H460, 48 h): 5.49 µM
LC50 (NCI-H460; NCI-H460, 48 h): > 100 µM
TGI (NCI-H460; NCI-H460, 48 h): > 100 µM
growth inhibition (GI) (SW-620): Dose-dependent effect
GI50 (SW-620; SW-620, 48 h): > 100 µM
LC50 (SW-620; SW-620, 48 h): > 100 µM
TGI (SW-620; SW-620, 48 h): > 100 µM
growth inhibition (GI) (SK-MEL-28): Dose-dependent effect
GI50 (SK-MEL-28; SK-MEL-28, 48 h): 43.6 µM
LC50 (SK-MEL-28; SK-MEL-28, 48 h): > 100 µM
TGI (SK-MEL-28; SK-MEL-28, 48 h): > 100 µM
growth inhibition (GI) (TK-10): Dose-dependent effect
GI50 (TK-10; TK-10, 48 h): 7.4 µM
LC50 (TK-10; TK-10, 48 h): > 100 µM
TGI (TK-10; TK-10, 48 h): > 100 µM
GI50 [1]: 5.12 µM
TGI [1]: > 100 µM
CC50 [1, 4]: > 100 µM
growth inhibition (GI) (Hs-578T): Dose-dependent effect
growth inhibition (GI) (MCF7): Dose-dependent effect
GI50 (MCF7; MCF7, 48 h): 4.84 µM
LC50 (concentration killing 50% of cells) (MCF7; MCF7, 48 h): > 100 µM
TGI (MCF7; MCF7, 48 h): > 100 µM
growth inhibition (GI) (COLO 205): Dose-dependent effect
GI50 (COLO 205; COLO 205, 48 h): 17.4 µM
LC50 (COLO 205; COLO 205, 48 h): > 100 µM
TGI (COLO 205; COLO 205, 48 h): > 100 µM
growth inhibition (GI) (KM12): Dose-dependent effect
GI50 (KM12; KM12, 48 h): 8.43 µM
TGI (KM12; KM12, 48 h): > 100 µM
CC50 (KM12; KM12, 48 h, read-out: LC50 (the source's name)): > 100 µM
growth inhibition (GI) (RPMI-8226): Dose-dependent effect
GI50 (RPMI-8226; RPMI-8226, 48 h): 2.83 µM
LC50 (concentration causing 50% net cell kill) (RPMI-8226; RPMI-8226, 48 h): > 100 µM
TGI (RPMI-8226; RPMI-8226, 48 h): > 100 µM
growth inhibition (GI) (M14): Dose-dependent effect
GI50 (M14; M14, 48 h): 5.62 µM
LC50 (M14; M14, 48 h): > 100 µM
TGI (M14; M14, 48 h): > 100 µM
growth inhibition (GI) (HOP-62): Dose-dependent effect
GI50 (HOP-62; HOP-62, 48 h): 25.9 µM
LC50 (concentration killing 50% of cells relative to time zero) (HOP-62; HOP-62, 48 h): > 100 µM
TGI (HOP-62; HOP-62, 48 h): > 100 µM
growth inhibition (GI) (NCI/ADR-RES): Dose-dependent effect
GI50 [2]: 8.04 µM
LC50 (concentration causing 50% net cell kill) [2]: > 100 µM
TGI [2]: > 100 µM
GI50 (ACHN): 5.09 µM
TGI (ACHN): > 100 µM
growth inhibition (GI) (ACHN): Dose-dependent effect
CC50 (ACHN; [4]): > 100 µM
GI50 (LOX IMVI): 6 µM
LC50 (LOX IMVI): > 100 µM
TGI (LOX IMVI): > 100 µM
growth inhibition (GI) (LOX IMVI): Dose-dependent effect
GI50 [3]: 3.17 µM
LC50 (concentration killing 50% of cells) [3]: > 100 µM
TGI [3]: > 100 µM
growth inhibition (GI) (OVCAR-4): Dose-dependent effect
growth at 10 µM (CAKI-1): -8.01%
GI50 (SN12C): 10.3 µM
TGI (SN12C): > 100 µM
growth inhibition (GI) (SN12C): Dose-dependent effect
CC50 (SN12C; [4]): > 100 µM
growth inhibition (GI) (HT-29): Dose-dependent effect
GI50 (HT-29; HT-29, 48 h): 23.1 µM
TGI (HT-29; HT-29, 48 h): > 100 µM
CC50 (HT-29; HT-29, 48 h, read-out: LC50 (the source's name)): > 100 µM
GI50 (CCRF-CEM): 3.66 µM
LC50 (CCRF-CEM): > 100 µM
TGI (CCRF-CEM): > 100 µM
growth inhibition (GI) (CCRF-CEM): Dose-dependent effect
GI50 (SR): 2.36 µM
LC50 (50% lethal concentration) (SR): > 100 µM
TGI (SR): > 100 µM
growth inhibition (GI) (SR): Dose-dependent effect
growth inhibition (GI) (SK-MEL-5): Dose-dependent effect
GI50 (SK-MEL-5; SK-MEL-5, 48 h): 33.6 µM
LC50 (concentration killing 50% of cells relative to time zero) (SK-MEL-5; SK-MEL-5, 48 h): > 100 µM
TGI (SK-MEL-5; SK-MEL-5, 48 h): > 100 µM
growth at 10 µM (OVCAR-3): 69.3%
growth inhibition (GI) (NCI-H226): Dose-dependent effect
GI50 (NCI-H226; NCI-H226, 48 h): 14.2 µM
LC50 (NCI-H226; NCI-H226, 48 h): > 100 µM
TGI (NCI-H226; NCI-H226, 48 h): > 100 µM
growth inhibition (GI) (MDA-MB-231): Dose-dependent effect
GI50 (MDA-MB-231; MDA-MB-231, 48 h): 20.7 µM
LC50 (MDA-MB-231; MDA-MB-231, 48 h): > 100 µM
TGI (MDA-MB-231; MDA-MB-231, 48 h): > 100 µM
growth inhibition (GI) (U-251): Dose-dependent effect
GI50 (U-251; U-251, 48 h): 19.5 µM
TGI (U-251; U-251, 48 h): > 100 µM
CC50 (U-251; U-251, 48 h, read-out: LC50 (the source's name)): > 100 µM
growth inhibition (GI) (IGROV-1): Dose-dependent effect
GI50 (IGROV-1; IGROV-1, 48 h): 2.38 µM
LC50 (IGROV-1; IGROV-1, 48 h): > 100 µM
TGI (IGROV-1; IGROV-1, 48 h): > 100 µM
